High-throughput results deposited in PubChem BioAssay by The Scripps Research Institute Molecular Screening Center.
In the library only some 2.9% were active in any assay of this set; here they are far more common.
CHO parental Ca: counter-screen: ATP calcium response change in parental CHO cells; parental CHO-K1, ATP-induced calcium, Fluo-8 fluorescence; 0.63% of 330,000 active; inhibition, % at 5.6 µM;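 active = inhibition above that plate's mean sample inhibition plus 3 SD, cut at about 26% in these data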;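 note: 0% = ATP-challenged DMSO wells and 100% = DMSO wells without ATP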
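Test system: parental CHO cells; detection: calcium-sensitive Fluo-8 fluorescence; evaluation: percent inhibition of calcium signal; also added: ATP as calcium-mobilizing challenge; repeats: one well per compound; control set: ATP-challenged DMSO wells low, unchallenged DMSO wells high; compound: single nominal dose of 5.6 µM per compound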
CHO-K1 Ca PAM: M1 PAM counterscreen hit in parental CHO-K1 cells. 0.02% of 360,000 active. activation, % at 3 µM. ATP EC20, Fluo-8 calcium fluorescence; 0% at ATP EC20, 100% at ATP max;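 active = activation above the run cutoff, the mean activation of all test compounds plus 3 SD, cut at about 40% in these data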;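 note: peak over basal fluorescence ratio in a 140 s read after ATP addition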
CHO-K1 Ca antag: counter-screen for M1 antagonists: effect in parental CHO-K1 cells | ATP-induced calcium, Fluo-8 fluorescence | inhibition, % at 3 µM | 0.6% of 360,000 active | AID 602250;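 active = inhibition above a per-plate cutoff, the plate's mean sample inhibition plus 3 SD, cut at about 24% in these data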;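 note: 0% = DMSO plus EC80 ATP and 100% = DMSO alone without ATP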
OX1R antag-1: human HCRTR1 antagonism; CHO/OX1R cells, Fluo-8 calcium fluorescence, orexin A; 0.43% of 330,000 active; inhibition, % at 5 µM; O43613;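 active = inhibition above its plate's threshold, mean inhibition of all tested compounds on the plate plus 3 SD, cut at about 37% in these data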;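 note: 0% = orexin A challenge wells and 100% = SB-334867-A antagonist wells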
Target sequence (O43613 whole entry, looked up): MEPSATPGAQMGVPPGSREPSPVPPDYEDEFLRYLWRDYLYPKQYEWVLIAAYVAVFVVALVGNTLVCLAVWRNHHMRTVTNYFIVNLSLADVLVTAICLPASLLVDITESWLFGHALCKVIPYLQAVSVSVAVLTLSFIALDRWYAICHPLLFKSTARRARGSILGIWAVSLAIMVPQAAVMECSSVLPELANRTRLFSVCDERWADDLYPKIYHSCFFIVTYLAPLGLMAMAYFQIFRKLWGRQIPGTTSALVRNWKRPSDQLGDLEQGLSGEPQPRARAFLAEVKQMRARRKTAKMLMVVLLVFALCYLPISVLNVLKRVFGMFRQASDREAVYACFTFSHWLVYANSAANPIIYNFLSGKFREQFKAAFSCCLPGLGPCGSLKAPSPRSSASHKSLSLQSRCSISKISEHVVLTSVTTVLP
OX1R antag-2: blocks the human orexin 1 receptor; O43613; OX1R-expressing cells, FRET antagonist read-out; inhibition, % at 6.6 µM; 1.8% of 330,000 active; AID 485270; in the data active = inhibition mostly above about 38%, no sharp cut-off; inactive = mostly below about 40%;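 note: 0% = agonist challenge alone and 100% = reference antagonist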
CHO-K1 Ca ag: M1 agonist counterscreen hit in parental CHO-K1 cells | Fluo-8 calcium fluorescence; scaled to maximal ATP response, vehicle zero | activation, % at 3 µM | 0.48% of 360,000 active; in the data active = activation above about 15%;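 note: untransfected CHO-K1 host cells lacking M1 receptor as counterscreen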
An asterisk follows results filed as active; / = no result given.

SMILES	CHO parental Ca	CHO-K1 Ca PAM	CHO-K1 Ca antag	OX1R antag-1	OX1R antag-2	CHO-K1 Ca ag
N#CC1=C(N)OC2=C(CC/C2=C\c2ccccc2)C1c1ccccc1 (stereo not drawn)	9	2	26*	15	26	21*
CCOc1ccc(-c2n[nH]c(C)c2Oc2ccc(OC)cc2)c(O)c1	0	-7	24*	6	31	0
CCCCn1c(N)c(Sc2ccccc2[N+](=O)[O-])c(=O)[nH]c1=O	-5	-11	-1	-23	55*	1
N#C/C(=C\c1cc2c(cc1Br)OCO2)c1ccc(C(=O)O)cc1	100*	16	-3	-12	16	0
CCn1c(CSCc2ccc(F)cc2)nnc1SCC(=O)N1CCN(c2ccccc2)CC1	-14	2	6	-16	12	1
O=C1c2ccccc2C(=O)C1c1ccc2ccccc2n1	-6	19	-7	-19	51*	0
O=CN1CCCN(C(=O)CC2C(=O)NCCN2Cc2cccc(Oc3ccccc3)c2)CC1 (stereo not drawn)	-15	-1	-10	4	5	0
COc1cccc(C(=O)N2CCN(c3ccc(N4CCOCC4)nn3)CC2)c1	-13	7	-4	-14	35	1
NC(=S)c1ccc[n+]([O-])c1	/	-4	-10	/	/	1
O=S(=O)(Nc1nc2ccccc2nc1NCc1ccco1)c1ccccc1	-9	-6	25*	-16	20	0
CN(c1ccccc1)S(=O)(=O)c1ccc(C(=O)N2CCCC2)cc1	-6	-17	-2	-15	9	0
C#CCOc1ccc(/C=C2/C(=O)N(c3cccc(C(=O)O)c3)N=C2C)cc1OC	-9	-19	26*	-9	8	-1
O=C(CNS(=O)(=O)c1ccc(Br)s1)NCc1ccc(F)cc1	-10	7	-16	-6	9	3
Cc1noc(C)c1COc1ccc(C(=O)Nc2ncccc2O)cc1	5	-12	10	-12	19	0
O=C(COc1ccc(Nc2ccccc2)cc1)Nc1ccncc1	37*	-18	9	19	18	15*
Cc1[nH]n(-c2ccccc2)c(=O)c1C(c1cccc([N+](=O)[O-])c1O)c1c(C)[nH]n(-c2ccccc2)c1=O	-2	11	13	3	11	15*
O=C(Nc1ccccc1)Nc1ccc(F)c([N+](=O)[O-])c1	19	-2	22	-3	42	15*
CCOC(=O)c1cc(-c2ccc(F)cc2)n(CC(=O)N2CCCC2)c1C	-29	12	3	-33	18	15*
COc1cccc(Nc2nc(C(N)Cc3ccc(F)cc3)cs2)n1 (stereo not drawn)	/	21	-1	/	/	15*
Cc1ccc(S(=O)(=O)Nc2cccnc2)cc1	-6	21	-8	-4	0	4
CC(Nc1nc(-c2cccnc2)nc2ccccc12)c1ccccc1 (stereo not drawn)	/	13	7	/	/	17*
CS(=O)(=O)N(CC(=O)Nc1cccc([N+](=O)[O-])c1)c1cccc(F)c1	-15	0	0	-17	27	3
S=C1NCN(C2CCCCC2)CN1CCc1ccccc1	-18	-16	3	-9	9	0
CCCc1ccc(C(=O)Cn2nc(C(=O)O)c3ccccc3c2=O)cc1	-22	12	-14	-26	15	1
O=C1c2cccnc2C(=O)N1c1cccc([N+](=O)[O-])c1	-15	0	12	-13	14	0
SMILES	CHO parental Ca	CHO-K1 Ca PAM	CHO-K1 Ca antag	OX1R antag-1	OX1R antag-2	CHO-K1 Ca ag
O=[N+]([O-])c1cc(Br)c(O)c(C=Nc2ccc(N3CCOCC3)cc2)c1	-16	18	-3	-14	66*	3
N#CCCOC1(C#CCN2CCCC2)CCCCC1	6	16	-8	-14	2	1
O=C(C[C@H]1C[C@H](C(=O)N2CCCCC2)[C@@]2(CCc3ccccc3)c3[nH]c4ccc(Cl)cc4c3CCN2C1=O)NCCC1=CCCCC1	0	-11	26*	-32	3	0
Cc1c(C(=O)NCc2ccc3c(c2)OCO3)oc2ccccc12	-9	11	-1	-3	45*	1
O=C(Nc1nc2ccccc2s1)c1cc(-c2ccccc2)nn1-c1ccccc1	42*	8	-4	15	30	1
COCCN(CCOC)S(=O)(=O)c1ccc(C(=O)NCCCN2CCOCC2)cc1	56*	9	-9	42	13	0
CCOc1ccccc1C(=O)Nc1ccsc1C(=O)OC	-15	27	-12	-20	69*	0
Cc1ccc(S(=O)(=O)N2[C@@H](c3ccc(Cl)cc3)C(C(=O)O)=CC[C@H]2c2cccc(Cl)c2)cc1	9	15	-11	-21	10	0
O=C(Nc1ccccc1N1CCOCC1)c1cccc2c(Br)cccc12	-12	22	-9	-20	14	2
S=c1[nH]nc2sc3ccccc3n12	/	14	-6	/	/	1
Cc1ccc(OCCn2cc(/C(N)=N/O)c3ccccc32)cc1C	-17	-9	28*	-22	17	0
Cc1ccc2nc3nc(NCC4CCCO4)c(C(=O)NC4CCCCC4)cc3c(=O)n2c1 (stereo not drawn)	6	/	/	-13	25	/
CCN(CC)CCNC(=O)c1ccc2c(c1NCCO)C(=O)c1ccccc1C2=O	-15	8	-3	-20	89*	0
Cc1noc(C)c1COc1ccc(C(=O)OCc2nnc(-c3ccc(Cl)cc3)o2)cc1	35*	14	4	54*	39	7
O=C(Nc1ccc(F)cc1)C(Sc1nnc2ccccn12)c1ccccc1 (stereo not drawn)	-2	20	-3	-17	15	2
Cc1cccc(C(=O)NC(=S)NNC(=O)c2ccc(Cl)cc2)c1	64*	-16	48*	75*	-7	110*
COc1ccc(-c2cc3nc(C)cc(N)n3n2)cc1	-8	14	-6	-18	4	0
CC(C1CC1)N(Cc1ccccc1)C(=S)Nc1ccccc1Cl (stereo not drawn)	-16	20	-15	-2	10	18*
